# Activity calls are given as the source filed them. Unless noted, no stated cut-off is given here; in the data, active means inhibition above about 30%; inactive means the rest.
# Key:
# [1] = reducers of endogenous Her2 protein level, primary screen, SKBR3 breast tumor cells, AlphaScreen, ATP viability (AID 461;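 active means Her2 level under about 52% in both replicate screens, with viability over 70% of control, limit read from the data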;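 on Her2 level: lower value means less Her2 protein in the cells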;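 on viability: percent of carrier control wells set as 100% viability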); settings: 18-24 h, measured here: SKBR3 viability, ATP luminescence, at 10 µM
# [2] = target: Receptor tyrosine-protein kinase erbB-2 (Homo sapiens) (UniProt P04626); experiment: as above; settings: 18-24 h, at 10 µM, stronger effect = lower value
# [3] = SK-BR-3 cell growth inhibitors, pilot screen, 24 h, human (AID 572;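 active means viability at or below 10% of carrier control in both of two separate runs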;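 further: compound exposure lasted between 18 and 24 h rather than exactly 24 h; 100% = carrier-treated control wells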); settings: SK-BR-3 viability, CellTiter-Glo luminescence, at 10 µM, stronger effect = lower value
# [4] = HUVEC growth inhibition – cell-based, human, primary screen (AID 575;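 active means viability at or below 30% in both replicate assays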;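 further: 100% = median of untreated cell wells with 0.1% DMSO on each plate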); settings: HUVEC proliferation, CellTiter-Glo luminescence, 72 h; at 10 µM; stronger effect = lower value
# Outline: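 Assay system: Primary human umbilical vein endothelial cells | Quantity: 1250 cells per well | Medium: Supplemented EBM, 2% fetal bovine serum | Detection: CellTiter-Glo luminescence measuring cellular ATP | Read-out: % viability vs DMSO wells | Plate: Collagen-coated 384-well format | Times: 72 h exposure, 37 °C, 5% CO2, 30 min RT equilibration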
# [5] = reversal of MRP1-mediated doxorubicin resistance, pilot screen, H69AR cells, doxorubicin co-treatment (AID 601;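 active means viability loss from added drug above about 55%, and viability with drug at most 40%, in both replicates, limit read from the data, passing the limit was not always enough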); settings: CellTiter-Glo, 72 h, at 10 µM; for differential viability (reversal): stronger effect = higher value
# [6] = 384-well plate pilot, post-Golgi transport modulator project, inhibition of yeast transport mutant growth (AID 636; in the data active means inhibition above about 31%); settings: absorbance 615 nm, about 18 h, stronger effect = higher value
# [7] = growth suppression of yeast trafficking mutant, preliminary HTS, modulators of trafficking downstream of Golgi apparatus project, 1536-format plate, OD 615 nm (AID 637); settings: yeast transport mutant growth, absorbance 615 nm, 18 h; stronger effect = higher value
# [8] = H69AR cells + 2 uM doxorubicin, measured here: viability with 2 uM doxorubicin, stronger effect = lower value
# [9] = H69AR cells, compound alone cytotoxicity
# Receptor tyrosine-protein kinase erbB-2 (Homo sapiens), sequence (P04626 whole entry, looked up): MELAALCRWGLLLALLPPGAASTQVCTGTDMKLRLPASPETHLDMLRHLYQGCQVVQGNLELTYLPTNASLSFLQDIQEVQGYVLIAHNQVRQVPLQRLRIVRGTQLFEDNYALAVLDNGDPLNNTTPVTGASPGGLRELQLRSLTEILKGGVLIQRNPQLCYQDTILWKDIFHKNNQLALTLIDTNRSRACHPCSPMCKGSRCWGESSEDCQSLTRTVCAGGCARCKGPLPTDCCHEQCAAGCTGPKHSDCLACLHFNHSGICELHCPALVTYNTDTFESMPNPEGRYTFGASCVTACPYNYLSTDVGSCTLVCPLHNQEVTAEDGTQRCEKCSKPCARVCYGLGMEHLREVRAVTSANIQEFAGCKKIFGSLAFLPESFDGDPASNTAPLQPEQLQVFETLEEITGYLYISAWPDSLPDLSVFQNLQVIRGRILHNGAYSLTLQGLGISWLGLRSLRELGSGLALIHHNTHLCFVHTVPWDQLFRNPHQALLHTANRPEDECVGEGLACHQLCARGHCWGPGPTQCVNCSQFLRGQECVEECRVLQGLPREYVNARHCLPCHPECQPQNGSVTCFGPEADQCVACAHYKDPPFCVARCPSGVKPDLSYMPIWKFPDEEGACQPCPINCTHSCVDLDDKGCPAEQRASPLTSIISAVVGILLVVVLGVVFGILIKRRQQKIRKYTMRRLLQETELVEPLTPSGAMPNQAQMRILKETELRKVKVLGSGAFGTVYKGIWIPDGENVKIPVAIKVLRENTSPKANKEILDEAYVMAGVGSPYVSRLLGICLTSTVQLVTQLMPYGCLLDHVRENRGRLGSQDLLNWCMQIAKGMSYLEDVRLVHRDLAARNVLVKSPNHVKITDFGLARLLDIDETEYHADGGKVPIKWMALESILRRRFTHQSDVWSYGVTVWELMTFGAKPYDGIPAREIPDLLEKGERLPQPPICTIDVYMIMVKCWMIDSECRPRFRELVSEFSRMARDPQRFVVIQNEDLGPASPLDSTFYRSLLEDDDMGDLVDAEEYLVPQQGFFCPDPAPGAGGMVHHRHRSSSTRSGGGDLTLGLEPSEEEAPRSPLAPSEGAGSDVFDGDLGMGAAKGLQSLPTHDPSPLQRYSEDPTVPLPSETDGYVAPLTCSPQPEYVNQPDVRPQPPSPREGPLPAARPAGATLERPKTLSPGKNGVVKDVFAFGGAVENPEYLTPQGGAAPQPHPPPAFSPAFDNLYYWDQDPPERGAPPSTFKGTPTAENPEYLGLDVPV
SMILES,viability [1],Her2 level [2],viability [3],viability [4],differential viability (reversal) ([5]; H69AR cells + 2 uM doxorubicin),"viability [5, 8]","viability [5, 9]",inhibition [6],inhibition [7]
COc1cc(-c2noc(-c3ccccc3C(=O)NCc3ccco3)n2)cc(OC)c1OC,79%,72.5% (inactive),79% (inactive),55.6% (inactive),-6.29% (inactive),65.2%,59%,-5.14% (inactive),1.11% (inactive)
CCCc1nc2ccccc2c(=O)n1NC(=O)c1c(O)c2cccc3c2n(c1=O)CCC3,113%,87.5% (inactive),113% (inactive),83.5% (inactive),-6.06% (inactive),72.1%,66%,-5.2% (inactive),14.1% (inactive)
Cc1ccc(CNC(=O)c2coc(=O)c3ccccc23)o1,93.5%,81% (inactive),93.5% (inactive),81.8% (inactive),-24.6% (inactive),67%,42.4%,-0.53% (inactive),-5.82% (inactive)
Cc1ccc(NC(=O)COS(=O)c2ccc(C)cc2)cc1 (stereo unspecified),97%,95.5% (inactive),97% (inactive),69% (inactive),-2.71% (inactive),41.3%,38.6%,-1.69% (inactive),-0.63% (inactive)
Cc1ccc(C)c(S(=O)(=O)C(C#N)c2nc3ccccc3nc2N2CC(C)OC(C)C2)c1 (stereo unspecified),91%,77% (inactive),91% (inactive),52.2% (inactive),-10.3% (inactive),70.7%,60.4%,0.52% (inactive),16.7% (inactive)
O=C(NCc1ccc2c(c1)OCO2)c1cccc2c1C(=O)N(C1CCCCC1)C2,102%,72.5% (inactive),102% (inactive),87% (inactive),-12.7% (inactive),71.9%,59.2%,-0.38% (inactive),2.83% (inactive)
CSc1nc(N)nc(SCCS(=O)(=O)c2ccc(Cl)cc2)c1C#N,90.5%,68% (inactive),90.5% (inactive),56.6% (inactive),-7.24% (inactive),34.2%,26.9%,-3.47% (inactive),-3.65% (inactive)
Cc1ccc(S(=O)(=O)N2CCOCC2)cc1C(=O)Nc1ccc(-c2cn3ccsc3n2)cc1,80%,80.5% (inactive),80% (inactive),58.7% (inactive),-0.105% (inactive),70.8%,70.7%,-2.63% (inactive),-2.86% (inactive)
CCOC(=O)c1sc(NC(=O)c2c(C)nn(Cc3ccccc3)c2C)cc1C,82.5%,90.5% (inactive),82.5% (inactive),44.6% (inactive),-8.76% (inactive),46.8%,38.1%,-10% (inactive),-4.92% (inactive)
CC(C)(C)c1cc(NC(=O)c2cc(F)c(F)c(F)c2F)no1,102%,92% (inactive),102% (inactive),63.6% (inactive),-20.6% (inactive),70.8%,50.2%,2.08% (inactive),-3.83% (inactive)
CCn1c(CNc2ccc(OC)cc2)nnc1SCC(=O)c1ccc(OC)cc1,110%,91% (inactive),110% (inactive),68.8% (inactive),-14.7% (inactive),65.5%,50.8%,-3.64% (inactive),0.33% (inactive)
Cc1ccccc1OCC(O)CN (stereo unspecified),74%,90% (inactive),74% (inactive),15.3% (active),-5.69% (inactive),25%,19.3%,3.64% (inactive),-6.03% (inactive)
Cc1ccc2nc(NC(=O)C3CCN(S(=O)(=O)c4cccc5nsnc45)CC3)sc2c1,85.5%,63.5% (inactive),85.5% (inactive),42.8% (inactive),-10.7% (inactive),76.5%,65.8%,-5.07% (inactive),10.3% (inactive)
CCOc1ccccc1-n1nnnc1SCC(=O)Nc1cc2oc3ccccc3c2cc1OC,68.5%,102% (inactive),68.5% (inactive),63.6% (inactive),-11.1% (inactive),54.7%,43.6%,4.16% (inactive),-9.05% (inactive)
C/C(Cl)=C/Cn1c(SCc2ccc(Cl)cc2)nc2c1c(=O)[nH]c(=O)n2C,102%,110% (inactive),102% (inactive),78.8% (inactive),-6.12% (inactive),60.4%,54.3%,-1.33% (inactive),-7.1% (inactive)
CC(=O)c1ccccc1Oc1nc(CN2CCOCC2)nc2scc(-c3cccs3)c12,87.5%,79% (inactive),87.5% (inactive),73.3% (inactive),32.8% (inactive),17.1%,49.9%,-8.24% (inactive),2.46% (inactive)
CCc1cc2c(=O)c(-c3ccc4c(c3)OCCO4)coc2cc1OC(=O)c1ccco1,72.5%,68% (inactive),72.5% (inactive),64.3% (inactive),-13.3% (inactive),63.9%,50.5%,-3.29% (inactive),2.79% (inactive)

SMILES,viability [1],Her2 level [2],viability [3],viability [4],differential viability (reversal) ([5]; H69AR cells + 2 uM doxorubicin),"viability [5, 8]","viability [5, 9]",inhibition [6],inhibition [7]
CN1CC=C2C(C#N)=C(N)C(C#N)(C#N)[C@H](c3cccc(Cl)c3)C2C1 (stereo partly specified),94%,73.5% (inactive),94% (inactive),83% (inactive),32.6% (inactive),22.1%,54.7%,-4.27% (inactive),-1.9% (inactive)
CCCCCCc1ccc(-c2ncc(N)cn2)cc1,97%,90.5% (inactive),97% (inactive),7.73% (active),-5.17% (inactive),61.9%,56.7%,-1.47% (inactive),0.32% (inactive)
CCOC(=O)Cc1nnc2c(Nc3ccccc3F)nc3nonc3n12,108%,95.5% (inactive),108% (inactive),36.9% (inactive),-18.9% (inactive),31.5%,12.6%,-3.9% (inactive),-2.54% (inactive)
Cc1c(NC(=O)c2ccc(=O)oc2)c(=O)n(-c2ccccc2)n1C,96.5%,89% (inactive),96.5% (inactive),90.9% (inactive),-18.7% (inactive),67.2%,48.5%,-4.8% (inactive),-0.32% (inactive)
Cc1nc2ccccc2c(=O)n1NC(=O)c1c(O)c2c(n(CC(C)C)c1=O)CCCC2,88.5%,73.5% (inactive),88.5% (inactive),92% (inactive),-17.2% (inactive),66.3%,49.1%,-1.84% (inactive),9.35% (inactive)
CC1=C(C(=O)OC2CCCCC2)C(c2ccc(C)o2)C2=C(CC(C)(C)CC2=O)N1 (stereo unspecified),77.5%,83% (inactive),77.5% (inactive),50.5% (inactive),13.1% (inactive),37.4%,50.5%,0.38% (inactive),-7.83% (inactive)
Cc1ccccc1OCCCN1C(=O)C(=O)c2cccc(C)c21,106%,72% (inactive),106% (inactive),77.7% (inactive),-16.4% (inactive),49.4%,33%,2.56% (inactive),-1.33% (inactive)
N#Cc1c(N)nc(SCc2ccncc2)c(C#N)c1-c1cccs1,98.5%,71% (inactive),98.5% (inactive),79% (inactive),37.4% (inactive),14.9%,52.3%,-0.53% (inactive),7.74% (inactive)
N#CC1=C(N)n2c(s/c(=C\c3ccco3)c2=O)=C(C#N)C1c1ccco1 (stereo unspecified),100%,31.5% (active),100% (inactive),78.6% (inactive),-10.7% (inactive),58%,47.4%,0.13% (inactive),-4.36% (inactive)
CCOC(=O)N1CCN(CCC(=O)c2ccc(Cl)cc2)CC1,106%,89.5% (inactive),106% (inactive),86.4% (inactive),-5.11% (inactive),17.9%,12.8%,-2.99% (inactive),-6.51% (inactive)
Cn1c(Cc2ccccc2)nnc1SCC(=O)c1ccc(Br)s1,97.5%,83.5% (inactive),97.5% (inactive),81.4% (inactive),-4.43% (inactive),53.9%,49.4%,-2.08% (inactive),-5.4% (inactive)
CCOC(=O)c1sc2nc(N3CCCC3)c3c(c2c1N)CC(C)(C)OC3,75.5%,80.5% (inactive),75.5% (inactive),58.8% (inactive),-12.8% (inactive),65.9%,53.1%,-7.92% (inactive),-9.83% (inactive)
CCc1cc2c(=O)c(-c3nc4ccccc4[nH]3)coc2cc1OC(=O)N1CCOCC1,100%,81.5% (inactive),100% (inactive),64.8% (inactive),-13.9% (inactive),71.6%,57.7%,-5.07% (inactive),-5.08% (inactive)
CCN(CC)CC(=O)Nc1ccc(-c2nc3cc(NC(=O)CN(CC)CC)ccc3o2)cc1,91%,82.5% (inactive),91% (inactive),3.96% (active),-14.4% (inactive),58.6%,44.2%,-2.13% (inactive),-9.34% (inactive)
C=CCn1c(N)c(C(=O)OC(C)(C)C)c2nc3ccccc3nc21,102%,90.5% (inactive),102% (inactive),70.5% (inactive),-15.9% (inactive),66.7%,50.8%,0.66% (inactive),1.94% (inactive)
Cc1ccc(Cn2c(C)nc3c(c2=O)c2nc4ccccc4nc2n3Cc2ccco2)cc1,118%,71.5% (inactive),118% (inactive),54.9% (inactive),-1.46% (inactive),50.5%,49%,1.32% (inactive),1.8% (inactive)
CCOC(=O)c1oc2ccccc2c1NC(=O)c1cccc(OC)c1OC,96.5%,100% (inactive),96.5% (inactive),51% (inactive),-68.6% (inactive),88.2%,19.6%,-2.99% (inactive),-2.22% (inactive)

# Reference: PubChem BioAssay
